According to ChEMBL document CHEMBL1143844, “Biochemical studies on the mechanism of human immunodeficiency virus type 1 reverse transcriptase resistance to 1-(beta-D-dioxolane)thymine triphosphate” (Antimicrob Agents Chemother, 2007):

How the values were obtained:
[1] = Inhibition of HIV1 reverse transcriptase 41L/69S-SG/184V/210W/215Y mutant by heteropolymeric DNA polymerase assay; design: species or system Human immunodeficiency virus 1
Procedure, shortened: (§1)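 Purified p66/p51 HIV-1 RT, or p66 homodimer for 65R, at 30–100 pM (about 1.5–4.5 mU/well). Plate-bound 18-mer DNA primer on a 50-base 5′-A12-(GTCA)5-3′ DNA template. dATP, dGTP, dCTP and BrdUTP at 1.0 μM each, no ATP. Buffer: HEPES 50 mM pH 7.3, 10 mM MgCl2. Incubation 180 min at 33°C, NaOH dehybridization, anti-BrdU-AP tracer, A405. IC50 from seven inhibitor concentrations, at least two experiments in duplicate.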

[2] = Inhibition of HIV1 reverse transcriptase 41L/67N/70R/210W/215Y mutant in presence of 3.2 mM ATP by prA/odT assay; design: species or system Human immunodeficiency virus 1
Procedure, shortened: (§2)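 Buffer: 50 mM HEPES pH 7.3, 10 mM MgCl2, 0.5% Triton X-100, 0.1 mg/ml BSA. Incubation 180 min at 33°C. Product detected with AP-conjugated anti-BrdU at 405 nm. […] Ki from four inhibitor levels. At least two experiments in duplicate.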

[3] = Inhibition of HIV1 reverse transcriptase 41L/69S-SG/184V/210W/215Y mutant in presence of 5 mM ATP by heteropolymeric DNA polymerase assay; design: species or system Human immunodeficiency virus 1
Procedure, shortened: (§3)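 Heteropolymeric DNA polymerase assay with ATP added at 5 mM. Purified HIV-1 RT at 30–100 pM acts on a plate-bound DNA primer with a 5′-A12-(GTCA)5-3′ template. dATP, dGTP, dCTP and BrdUTP at 1.0 μM each. Incubation 180 min at 33°C. BrdUMP incorporation read via anti-BrdU-AP at 405 nm after NaOH dehybridization. IC50 from seven inhibitor concentrations, at least two experiments in duplicate.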

[4] = Inhibition of HIV1 reverse transcriptase 41L/67N/70R/215Y/219Q mutant in presence of 3.2 mM ATP by prA/odT assay; design: species or system Human immunodeficiency virus 1; procedure, shortened: as §2
[5] = Inhibition of HIV1 reverse transcriptase wild type HXB2(b) by heteropolymeric DNA polymerase assay; design: species or system Human immunodeficiency virus 1
Procedure, shortened: (§4)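 Heteropolymeric assay without ATP: plate-bound 18-mer DNA primer (~110 nM) with 50-mer 5′-A12-(GTCA)5 template (190 nM). dATP, dGTP, dCTP and BrdUTP at 1.0 μM each, in HEPES 50 mM pH 7.3, MgCl2 10 mM. RT 30–100 pM, 33°C for 180 min, then NaOH dehybridization and anti-BrdU-AP tracer read at 405 nm. IC50 from seven triphosphate concentrations; two to four runs in duplicate.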

[6] = Inhibition of HIV1 HXB2 reverse transcriptase 41L/67N/70R/215Y/219Q mutant by heteropolymeric DNA polymerase assay
[7] = Inhibition of HIV1 reverse transcriptase wild type HXB2(a) in presence of 3.2 mM ATP by prA/odT assay; design: species or system Human immunodeficiency virus 1
[8] = Inhibition of HIV1 reverse transcriptase wild type HXB2(b) in presence of 3.2 mM ATP by prA/odT assay; design: species or system Human immunodeficiency virus 1
[9] = Inhibition of HIV1 reverse transcriptase wild type HXB2(a) by heteropolymeric DNA polymerase assay; design: species or system Human immunodeficiency virus 1; procedure, shortened: as §4
[10] = Inhibition of HIV1 reverse transcriptase 41L/67N/70R/184V/210W/215Y mutant by heteropolymeric DNA polymerase assay; design: species or system Human immunodeficiency virus 1; procedure, shortened: as §1
[11] = Inhibition of HIV1 reverse transcriptase 41L/67N/70R/210W/215Y mutant in presence of 5 mM ATP by heteropolymeric DNA polymerase assay; design: species or system Human immunodeficiency virus 1
Procedure, shortened: as §3, with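 “33°C.” for “33°C. BrdUMP incorporation read via anti-BrdU-AP at 405 nm after NaOH dehybridization.”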

[12] = Inhibition of HIV1 reverse transcriptase 41L/69S-SG/210W/215Y mutant in presence of 5'-A12-(GACT)5-3' by heteropolymeric DNA polymerase assay
[13] = Inhibition of HIV1 reverse transcriptase wild type HXB2(a) in presence of 5'-A12-(GACT)5-3' by heteropolymeric DNA polymerase assay; design: species or system Human immunodeficiency virus 1
Procedure, shortened: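 Heteropolymeric DNA assay with 5 mM ATP and dNTPs (BrdUTP replacing TTP) at 1.0 μM, using an alternative template repeat, 5′-A12-(GACT)5-3′. Run at 33°C for 180 min, followed by NaOH dehybridization and anti-BrdU-AP detection at 405 nm. IC50 reported in μM as the mean of at least two runs in duplicate.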

[14] = Inhibition of HIV1 LAI reverse transcriptase 65R mutant by heteropolymeric DNA polymerase assay; design: species or system Human immunodeficiency virus 1; procedure, shortened: as §1
[15] = Inhibition of HIV1 reverse transcriptase 41L/67N/70R/210W/215Y mutant in presence of 5'-A12-(GTCA)5-3' by heteropolymeric DNA polymerase assay; design: species or system Human immunodeficiency virus 1
Procedure, shortened: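 DNA polymerase assay with 5 mM ATP and 1 μM each dATP, dGTP, dCTP and BrdUTP. The 50-base DNA template carries a 5′-A12 tail with a (GTCA)5 or (GACT)5 repeat. IC50 from at least two experiments in duplicate. Fold change is relative to wild-type RT on the same template.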

[16] = Inhibition of HIV1 reverse transcriptase 41L/67N/70R/210W/215Y mutant in presence of 1 uM dNTP by heteropolymeric DNA polymerase assay; design: species or system Human immunodeficiency virus 1
Procedure, shortened: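 DNA polymerase assay with 5 mM ATP and purified HIV-1 RT (HXB2 background) on a plate-bound primer with a 5′-A12-(GTCA)5-3′ template. Each dNTP (dATP, dGTP, dCTP, BrdUTP) is set at either 1 μM or 20 μM. IC50 from at least two experiments in duplicate. Fold change is relative to wild-type RT at the same dNTP level.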

[17] = Inhibition of HIV1 reverse transcriptase wild type HXB2(a) in presence of 20 uM dNTP by heteropolymeric DNA polymerase assay; design: species or system Human immunodeficiency virus 1
Procedure, shortened: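 Heteropolymeric DNA assay containing 5 mM ATP on the 5′-A12-(GTCA)5 template, with each dNTP (BrdUTP in place of TTP) at 1 μM or, in the modified version, 20 μM. Mean IC50 from at least two runs in duplicate.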

| Structure (SMILES) | IC50 [1] [nM] | Ki [2] [nM] | IC50 [3] [nM] | Ki [4] [nM] | IC50 [5] [nM] | IC50 [6] [nM] | Ki [7] [nM] | Ki [8] [nM] | IC50 [9] [nM] | IC50 [10] [nM] | IC50 [11] [nM] | IC50 [12] [nM] | IC50 [13] [nM] | IC50 [14] [nM] | IC50 [15] [nM] | IC50 [16] [nM] | IC50 [17] [nM] |
| --- | --- | --- | --- | --- | --- | --- | --- | --- | --- | --- | --- | --- | --- | --- | --- | --- | --- |
| Cc1cn([C@H]2C[C@H](N=[N+]=[N-])[C@@H](COP(=O)(O)OP(=O)(O)OP(=O)(O)O)O2)c(=O)[nH]c1=O [ZIDOVUDINE TRIPHOSPHATE] | 210 | 130 | 1200 | 95 | 200 | 190 | 5.4 | 4 | 180 |  |  |  |  |  |  |  |  |
| C[C@H](Cn1cnc2c(N)ncnc21)OCP(=O)(O)OP(=O)(O)OP(=O)(O)O |  |  |  |  |  |  |  |  | 1600 | 1400 | 13000 | 17000 | 2800 | 12000 | 13000 | 13000 | 19000 |
| Cc1cn([C@H]2CO[C@@H](COP(=O)(O)OP(=O)(O)OP(=O)(O)O)O2)c(=O)[nH]c1=O | 220 | 13 | 1400 | 11 | 120 | 130 | 2.8 | 1.8 |  | 160 | 500 | 780 | 310 | 460 | 500 | 500 | 2000 |
